CCR6 antag: CCR6 (human) receptor antagonism | inhibition, % at 20 µM | CHO-K1 CCR6 PathHunter beta-arrestin, luminescence, CCL20-stimulated | P51684 | 0.49% of 340,000 active;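 active = compounds whose inhibition of the agonist-driven luminescence signal at 20 µM reaches about 50%, limit read from the data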;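 also: cells stimulated with CCL20 at 14 nM final; plate controls were DMSO with CCL20 for no effect and DMSO without agonist for full effect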
CXCR6 inh: blocks human CXCR6 beta-arrestin recruitment; O00574; CHO-K1 PathHunter CXCR6 beta-arrestin, luminescence; inhibition, % at 20 µM; 0.36% of 360,000 active; in the data active = inhibition above about 34%, passing the limit was not always enough;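 also: antagonist mode with CXCL16 agonist at 10 nM final; 0% = 10 nM CXCL16 with DMSO and 100% = unstimulated wells without agonist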
EBI2 antag: blocks human EBI2 receptor beta-arrestin signaling; P32249; EBI2 beta-arrestin recruitment, luminescence, 7a,25-OHC stimulated; inhibition, % at 5 µM; 0.81% of 360,000 active; in the data active = inhibition above about 38%;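 also: enzyme fragment complementation signal reports receptor beta-arrestin coupling in cells; 0% = agonist plus DMSO wells and 100% = wells without agonist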
APJ agonist: APJ receptor agonism. activation, % at 20 µM. CHO-K1 APJ PathHunter beta-arrestin, luminescence; 0% DMSO wells, 100% apelin. 0.11% of 330,000 active. AID 2520;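 active = activation more than six SD over the plate average, tested at 20 µM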;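 also: 0% = DMSO alone and 100% = apelin-13 at 10 nM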
Target sequence (P35414 whole entry, looked up): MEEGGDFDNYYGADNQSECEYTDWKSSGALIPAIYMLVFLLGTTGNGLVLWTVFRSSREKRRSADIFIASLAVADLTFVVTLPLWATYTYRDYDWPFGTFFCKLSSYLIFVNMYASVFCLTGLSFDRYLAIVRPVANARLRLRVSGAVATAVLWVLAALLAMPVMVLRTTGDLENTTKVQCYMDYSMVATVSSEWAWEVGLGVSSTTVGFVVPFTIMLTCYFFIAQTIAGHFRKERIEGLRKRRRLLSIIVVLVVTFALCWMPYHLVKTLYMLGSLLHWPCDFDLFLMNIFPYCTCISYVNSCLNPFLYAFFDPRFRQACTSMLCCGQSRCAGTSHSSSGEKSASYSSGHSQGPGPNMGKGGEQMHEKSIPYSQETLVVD
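Assay system: CHO-K1 cells stably expressing ProLink-tagged human APJ and arrestin–beta-gal acceptor. Compound dosing: 20 µM single point, 1% DMSO. Times: 16-18 h seeding, 90 min dark compound exposure, 60 min detection. Detection: beta-gal luminescence. Evaluation: APJ–arrestin association signal. Controls: negative DMSO alone, positive Apelin-13 at 10 nM.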
APJ antagonist: antagonists of human APJ apelin receptor | inhibition, % at 20 µM | P35414 | 0.32% of 330,000 active | AID 2521 | CHO-K1 APJ beta-arrestin complementation, luminescence;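 active = inhibition above about 40% at 20 µM, limit read from the data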;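 also: cells challenged with 10 nM apelin-13 agonist together with compound; plate controls were apelin-13 plus DMSO wells for no effect and DMSO wells lacking apelin-13 for full effect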
CXCR6 confirm: confirmation of human CXCR6 receptor antagonists. AID 602409. shares compounds with CXCR6 inh. 65% of 700 active. CHO-K1 CXCR6 PathHunter beta-arrestin, luminescence. inhibition, % at 20 µM;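 active = mean inhibition over four retests above 40%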;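 also: receptor stimulated with 10 nM CXCL16 agonist; beta-galactosidase fragment complementation upon beta-arrestin recruitment to receptor; plate controls were CXCL16 plus DMSO for no effect and DMSO without CXCL16 for full effect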
The depositor's hits bear a star. Compounds with a hit are over-represented: about 1.5% of the library has one in this group of screens.

Results for CCOC(=O)C1NN=C(C(=O)c2ccccc2)C1c1ccccc1 (configuration not stated) ?
CCR6 antag: 36; CXCR6 inh: 12; EBI2 antag: -2; APJ agonist: -2; APJ antagonist: 18

Results for Cc1ccc(NC(=O)c2cc(N3C(=O)C=CC3=O)ccc2N2CCOCC2)cc1 ?
CXCR6 inh: 89*; EBI2 antag: 0; CXCR6 confirm: 28

What do the screens show for `CCOc1cc(/C=C2\C(=O)N(c3cccc(C(F)(F)F)c3)C(=O)c3ccccc32)ccc1O`?
CCR6 antag: 46; CXCR6 inh: 44*; EBI2 antag: 4; APJ agonist: -2; APJ antagonist: 15; CXCR6 confirm: 43*

What do the screens show for `Cc1ccc(/C=C/S(=O)(=O)NCC(=O)OCC(=O)N2CC(=O)Nc3ccccc32)cc1`?
CCR6 antag: -2; CXCR6 inh: 0; EBI2 antag: 0; APJ agonist: -4; APJ antagonist: -10

Results for COc1ccc(-n2nnnc2C(c2cc3ccccc3o2)N2CCN(C/C=C/c3ccccc3)CC2)cc1 (configuration not stated) ?
CXCR6 inh: 5; EBI2 antag: 39

Results for CC(=O)OCCNc1cc(Sc2nc3ccccc3[nH]2)c2nonc2c1[N+](=O)[O-] ?
CCR6 antag: 103*; CXCR6 inh: 96*; EBI2 antag: 59*; CXCR6 confirm: 105*

What do the screens show for `COC(=O)c1ccc(C(=O)OC)c(-n2c(=O)c3ccccc3c3ccccc3c2=O)c1`?
CCR6 antag: 57*; CXCR6 inh: 40*; EBI2 antag: 6; APJ agonist: -3; APJ antagonist: 18; CXCR6 confirm: 40

What do the screens show for `COc1ccc(OCC(=O)N/N=C/c2cccc3cccnc23)cc1`?
CCR6 antag: 8; CXCR6 inh: 3; EBI2 antag: 2; APJ agonist: 2; APJ antagonist: -18

Results for COc1ccccc1CCC(=O)Nc1ccc(C)cc1Cl ?
CCR6 antag: 0; CXCR6 inh: -3; EBI2 antag: 6; APJ agonist: -2; APJ antagonist: 35

How did COc1cc(S(=O)(=O)N2CCOCC2)cc(C(=O)OCC(=O)NCc2ccco2)c1OC do in these assays?
CCR6 antag: -2; CXCR6 inh: -10; EBI2 antag: 0; APJ agonist: -3; APJ antagonist: 0

How did CCOC(=O)C1(Cc2ccc(Cl)cc2)CCN(Cc2ccon2)CC1 do in these assays?
CCR6 antag: 4; CXCR6 inh: 70*; EBI2 antag: -12; APJ agonist: -1; APJ antagonist: 19; CXCR6 confirm: 5

How did C=CCOc1ccc(C=NNc2ccc(S(=O)(=O)Nc3ccccc3C(=O)O)cc2[N+](=O)[O-])cc1OC do in these assays?
CXCR6 inh: 50*; EBI2 antag: 0; APJ agonist: -2; APJ antagonist: 11; CXCR6 confirm: 44*

What do the screens show for `O=C(/C=C/c1ccc(NC(=O)c2ccccc2-c2ccccc2C(=O)O)cc1)c1ccccc1`?
CCR6 antag: 5; CXCR6 inh: -1; EBI2 antag: 3; APJ agonist: -2; APJ antagonist: -13

How did COC(=O)CCS(=O)(=O)c1nc(-c2ccccc2)cc(C(F)(F)F)n1 do in these assays?
CCR6 antag: 11; CXCR6 inh: 30; EBI2 antag: 21; APJ agonist: -2; APJ antagonist: -9

Results for COc1cccc(C(C(=O)NC(C)(C)C)N(C(=O)CCC(=O)Nc2cc(C)on2)C(C)C)c1OC (configuration not stated) ?
CCR6 antag: -6; CXCR6 inh: 47*; EBI2 antag: 0; APJ agonist: -3; APJ antagonist: 4; CXCR6 confirm: 7

Results for CCC(=O)OCCNc1cc(SCCC(=O)OC)c2nonc2c1[N+](=O)[O-] ?
CCR6 antag: 64*; CXCR6 inh: 58*; EBI2 antag: -12; APJ agonist: -14; APJ antagonist: 20; CXCR6 confirm: 59*

What do the screens show for `CCc1ccc2c(c1)/C(=C/C(=O)c1cccs1)C(=O)N2`?
CCR6 antag: 45; CXCR6 inh: 41*; EBI2 antag: 67*; APJ agonist: 3; APJ antagonist: -1; CXCR6 confirm: 25

What do the screens show for `Cc1ccc(C2=Nc3ccccc3SC(c3cccc([N+](=O)[O-])c3)C2)cc1` (configuration not stated)?
CCR6 antag: 8; CXCR6 inh: 7; EBI2 antag: 12; APJ agonist: -1; APJ antagonist: 5

Results for CCc1ccc(N2CCN(S(=O)(=O)CC34CCC(CC3=O)C4(C)C)CC2)cc1 (configuration not stated) ?
CCR6 antag: -4; CXCR6 inh: -3; EBI2 antag: -7; APJ agonist: 3; APJ antagonist: -9

How did O=C1CN(C(=O)CSc2nc3cc(Cl)ccc3c(=O)n2Cc2ccccc2)c2ccccc2N1 do in these assays?
CCR6 antag: 56*; CXCR6 inh: 43*; EBI2 antag: 26; APJ agonist: -7; APJ antagonist: 29; CXCR6 confirm: 47*

What do the screens show for `Cc1ccc(NC(=S)NCc2ccccn2)cc1`?
CCR6 antag: -2; CXCR6 inh: -4; EBI2 antag: -6; APJ agonist: -1; APJ antagonist: -11

What do the screens show for `CC(OC(=O)CCN=C1NS(=O)(=O)c2ccccc21)C(=O)Nc1ccc(F)cc1` (configuration not stated)?
CCR6 antag: 7; CXCR6 inh: 7; EBI2 antag: -4; APJ agonist: -4; APJ antagonist: 9

What do the screens show for `COc1cccc(/C=N/NC(=O)c2ccc([N+](=O)[O-])cc2Cl)c1O`?
CCR6 antag: 12; CXCR6 inh: -1; EBI2 antag: 22; APJ agonist: 2; APJ antagonist: -5

Results for CC(=NO)C1CCC2C3CCC4=CC(=NO)CCC4(C)C3C(O)CC12C (configuration not stated) ?
CCR6 antag: 57*; CXCR6 inh: 44*; EBI2 antag: 5; CXCR6 confirm: 57*

Results for CC(O)CN(CC(C)O)c1ccc2c(c1)Cc1cc([N+](=O)[O-])ccc1-2 (configuration not stated) ?
CCR6 antag: 55*; CXCR6 inh: 38*; EBI2 antag: 10; CXCR6 confirm: 41*

What do the screens show for `Cc1cccc(CS(=O)(=O)c2ncc(Cl)c(C(=O)NCc3ccc4c(c3)OCO4)n2)c1`?
CCR6 antag: 48; CXCR6 inh: 57*; EBI2 antag: 17; APJ agonist: -5; APJ antagonist: -11; CXCR6 confirm: 44*

Results for COc1ccc(-c2c(C(=O)c3ccccc3)[nH]c(N)c2C(=O)c2ccccc2)cc1OC ?
CXCR6 inh: 42*; EBI2 antag: 3; CXCR6 confirm: 41*

How did Cc1ccc(S(=O)(=O)c2cnc(-c3ccccc3)nc2N2CCN(C)CC2)cc1 do in these assays?
CCR6 antag: 18; CXCR6 inh: 11; EBI2 antag: 10; APJ agonist: -4; APJ antagonist: -24

What do the screens show for `O=C(COC(=O)c1cccc(S(=O)(=O)N2CCOCC2)c1)NC1CCCCC1`?
CXCR6 inh: 2; EBI2 antag: -1

Compound activity as filed in PubChem BioAssay.
